In ChEMBL document CHEMBL5058577, “EUbOPEN Chemogenomics Library 2 (Multiplex)” (2022):

Test system: HEK-293T
Assay: Multiplex assay against HEK293T
Type: toxicity, cell-based
Details: human
Procedure, shortened: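 Per cents of healthy-nucleus cells form the tubulin, mitochondrial-mass and membrane-permeability phenotype values. Live cells were stained at seeding with Hoechst33342, BioTracker Green Microtubule Cytoskeleton Dye, MitoTracker Red and Annexin V Alexa Fluor 680. After compound addition they were imaged on a CQ1 microscope at 37°C and 5% CO2, and CellPathfinder machine-learning gating split them into Hoechst high-intensity objects or normal cells, normal cells into healthy, pyknosed or fragmented nuclei, and pyknosed cells into mitotic or apoptotic.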

[1] = 12 h, 1 µM, compound concentration 1 uM, replicate 1
[2] = 12 h, 1 µM, compound concentration 1 uM, replicate 2
[3] = 12 h, 10 µM, compound concentration 10 uM, replicate 1
[4] = 12 h, 10 µM, compound concentration 10 uM, replicate 2
[5] = 24 h, 1 µM, compound concentration 1 uM, replicate 1
[6] = 24 h, 1 µM, compound concentration 1 uM, replicate 2
[7] = 24 h, 10 µM, compound concentration 10 uM, replicate 1
[8] = 24 h, 10 µM, compound concentration 10 uM, replicate 2
[9] = 48 h, 1 µM, compound concentration 1 uM, replicate 1
[10] = 48 h, 1 µM, compound concentration 1 uM, replicate 2
[11] = 48 h, 10 µM, compound concentration 10 uM, replicate 1
[12] = 48 h, 10 µM, compound concentration 10 uM, replicate 2

## COc1cc(NC(=O)CCN2CCC(OC(=O)Nc3ccccc3-c3ccccc3)CC2)c(Cl)cc1CNC[C@H](O)c1ccc(O)c2[nH]c(=O)ccc12 [BATEFENTEROL]
[1]
  Population Apoptotic (%): 42%
  Population Fragmented Nuclei (%): 4%
  Population Healthy Nuclei (%): 81%
  Population Hoechst High Intensity Objects (%): 7%
  Population Membrane Permeable-Phenotype (%): 0%
  Population Mitochondria Different-Phenotype (%): 65%
  Population Mitotic Cells (%): 57%
  Population Normal (%): 92%
  Population Pyknosed Nuclei (%): 14%
  Population Tubulin-Different-Phenotype (%): 44%
  Total Cell Count: 420
[2]
  Population Apoptotic (%): 47%
  Population Fragmented Nuclei (%): 3%
  Population Healthy Nuclei (%): 78%
  Population Hoechst High Intensity Objects (%): 8%
  Population Mitochondria Different-Phenotype (%): 84%
  Population Mitotic Cells (%): 52%
  Population Normal (%): 91%
  Population Pyknosed Nuclei (%): 17%
  Population Tubulin-Different-Phenotype (%): 41%
  Total Cell Count: 285
[3]
  Population Apoptotic (%): 100%
  Population Fragmented Nuclei (%): 90%
  Population Healthy Nuclei (%): 0%
  Population Hoechst High Intensity Objects (%): 31%
  Population Membrane Permeable-Phenotype (%): 0%
  Population Mitochondria Different-Phenotype (%): 0%
  Population Mitotic Cells (%): 0%
  Population Normal (%): 68%
  Population Pyknosed Nuclei (%): 9%
  Population Tubulin-Different-Phenotype (%): 0%
  Total Cell Count: 16
[4]
  Population Apoptotic (%): 52%
  Population Fragmented Nuclei (%): 5%
  Population Healthy Nuclei (%): 72%
  Population Hoechst High Intensity Objects (%): 11%
  Population Membrane Permeable-Phenotype (%): 1%
  Population Mitochondria Different-Phenotype (%): 87%
  Population Mitotic Cells (%): 47%
  Population Normal (%): 88%
  Population Pyknosed Nuclei (%): 22%
  Population Tubulin-Different-Phenotype (%): 67%
  Total Cell Count: 303
[5]
  Population Apoptotic (%): 44%
  Population Fragmented Nuclei (%): 9%
  Population Healthy Nuclei (%): 77%
  Population Hoechst High Intensity Objects (%): 5%
  Population Membrane Permeable-Phenotype (%): 0%
  Population Mitochondria Different-Phenotype (%): 59%
  Population Mitotic Cells (%): 55%
  Population Normal (%): 94%
  Population Pyknosed Nuclei (%): 12%
  Population Tubulin-Different-Phenotype (%): 35%
  Total Cell Count: 527
[6]
  Population Apoptotic (%): 41%
  Population Fragmented Nuclei (%): 7%
  Population Healthy Nuclei (%): 82%
  Population Hoechst High Intensity Objects (%): 8%
  Population Mitochondria Different-Phenotype (%): 65%
  Population Mitotic Cells (%): 58%
  Population Normal (%): 91%
  Population Pyknosed Nuclei (%): 9%
  Population Tubulin-Different-Phenotype (%): 27%
  Total Cell Count: 403
[7]
  Population Apoptotic (%): 0%
  Population Fragmented Nuclei (%): 87%
  Population Healthy Nuclei (%): 12%
  Population Hoechst High Intensity Objects (%): 33%
  Population Membrane Permeable-Phenotype (%): 0%
  Population Mitochondria Different-Phenotype (%): 100%
  Population Mitotic Cells (%): 0%
  Population Normal (%): 66%
  Population Pyknosed Nuclei (%): 0%
  Population Tubulin-Different-Phenotype (%): 100%
  Total Cell Count: 12
[8]
  Population Apoptotic (%): 56%
  Population Fragmented Nuclei (%): 6%
  Population Healthy Nuclei (%): 73%
  Population Hoechst High Intensity Objects (%): 7%
  Population Mitochondria Different-Phenotype (%): 89%
  Population Mitotic Cells (%): 43%
  Population Normal (%): 93%
  Population Pyknosed Nuclei (%): 19%
  Population Tubulin-Different-Phenotype (%): 78%
  Total Cell Count: 357
[9]
  Population Apoptotic (%): 35%
  Population Fragmented Nuclei (%): 15%
  Population Healthy Nuclei (%): 75%
  Population Hoechst High Intensity Objects (%): 3%
  Population Membrane Permeable-Phenotype (%): 0%
  Population Mitochondria Different-Phenotype (%): 36%
  Population Mitotic Cells (%): 65%
  Population Normal (%): 96%
  Population Pyknosed Nuclei (%): 8%
  Population Tubulin-Different-Phenotype (%): 17%
  Total Cell Count: 744
[10]
  Population Apoptotic (%): 51%
  Population Fragmented Nuclei (%): 13%
  Population Healthy Nuclei (%): 79%
  Population Mitochondria Different-Phenotype (%): 42%
  Population Mitotic Cells (%): 48%
  Population Pyknosed Nuclei (%): 6%
  Total Cell Count: 547
[11]
  Population Apoptotic (%): 100%
  Population Fragmented Nuclei (%): 58%
  Population Healthy Nuclei (%): 25%
  Population Hoechst High Intensity Objects (%): 7%
  Population Membrane Permeable-Phenotype (%): 0%
  Population Mitochondria Different-Phenotype (%): 66%
  Population Mitotic Cells (%): 0%
  Population Normal (%): 92%
  Population Pyknosed Nuclei (%): 16%
  Population Tubulin-Different-Phenotype (%): 66%
  Total Cell Count: 13
[12]
  Population Apoptotic (%): 57%
  Population Fragmented Nuclei (%): 11%
  Population Healthy Nuclei (%): 76%
  Population Mitochondria Different-Phenotype (%): 76%
  Population Mitotic Cells (%): 42%
  Population Pyknosed Nuclei (%): 11%
  Population Tubulin-Different-Phenotype (%): 74%
  Total Cell Count: 427
